{"source": "paper PMC7253076", "about": "(Cell chemical biology, 2019)", "key": {"HGK [1]": {"molecular_target": "HGK (Homo sapiens, UniProt O95819)", "sequence (O95819 whole entry)": "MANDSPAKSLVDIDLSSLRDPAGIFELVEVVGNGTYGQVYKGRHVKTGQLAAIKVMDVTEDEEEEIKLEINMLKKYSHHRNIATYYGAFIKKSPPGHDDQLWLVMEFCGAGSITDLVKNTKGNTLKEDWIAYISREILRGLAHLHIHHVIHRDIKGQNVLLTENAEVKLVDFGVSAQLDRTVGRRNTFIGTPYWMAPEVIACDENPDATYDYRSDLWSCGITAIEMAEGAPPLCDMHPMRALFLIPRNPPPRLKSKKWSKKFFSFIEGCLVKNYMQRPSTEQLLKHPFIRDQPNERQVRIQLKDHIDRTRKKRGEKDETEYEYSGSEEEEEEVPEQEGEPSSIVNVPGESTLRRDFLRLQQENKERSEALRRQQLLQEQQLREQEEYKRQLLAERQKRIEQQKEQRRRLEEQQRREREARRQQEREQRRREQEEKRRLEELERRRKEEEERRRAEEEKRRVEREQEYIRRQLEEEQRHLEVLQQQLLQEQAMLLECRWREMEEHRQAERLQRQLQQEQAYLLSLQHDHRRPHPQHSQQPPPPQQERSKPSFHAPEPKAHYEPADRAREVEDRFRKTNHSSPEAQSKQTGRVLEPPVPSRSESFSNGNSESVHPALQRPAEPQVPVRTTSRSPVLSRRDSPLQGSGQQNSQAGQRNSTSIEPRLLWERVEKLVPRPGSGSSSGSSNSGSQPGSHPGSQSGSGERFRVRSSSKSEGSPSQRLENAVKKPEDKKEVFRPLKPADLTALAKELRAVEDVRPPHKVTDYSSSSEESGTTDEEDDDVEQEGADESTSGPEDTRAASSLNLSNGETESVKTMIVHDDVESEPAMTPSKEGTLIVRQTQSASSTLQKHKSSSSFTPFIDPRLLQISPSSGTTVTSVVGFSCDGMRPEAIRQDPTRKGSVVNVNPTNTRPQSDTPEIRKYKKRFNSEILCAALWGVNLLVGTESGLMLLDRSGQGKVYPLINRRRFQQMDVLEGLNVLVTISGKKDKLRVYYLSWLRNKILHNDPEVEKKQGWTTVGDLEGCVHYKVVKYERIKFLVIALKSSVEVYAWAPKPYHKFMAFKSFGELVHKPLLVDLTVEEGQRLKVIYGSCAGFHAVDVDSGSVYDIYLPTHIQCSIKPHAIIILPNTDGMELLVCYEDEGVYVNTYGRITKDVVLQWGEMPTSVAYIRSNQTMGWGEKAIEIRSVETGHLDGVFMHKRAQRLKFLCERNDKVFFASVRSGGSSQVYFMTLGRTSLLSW", "assay": "Cell-free radiolabeled ATP kinase assay", "format": "biochemical", "summary_of_the_method": "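Recombinant HGK and substrate with test compound in radiometric HotSpot assay at 25°C: ATP plus 33P-ATP at 10 μM final, 120 min, then spotted on P81 filter paper and washed. IC50 from 10 concentrations, 0.0002–0.1 μM in 2-fold steps. Otherwise single concentrations were used; the 371-kinase panel was run at 0.1 μM. Activity is % remaining versus DMSO alone.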"}, "MLK3": {"molecular_target": "MLK3 (Homo sapiens, UniProt Q16584)", "sequence (Q16584 whole entry)": "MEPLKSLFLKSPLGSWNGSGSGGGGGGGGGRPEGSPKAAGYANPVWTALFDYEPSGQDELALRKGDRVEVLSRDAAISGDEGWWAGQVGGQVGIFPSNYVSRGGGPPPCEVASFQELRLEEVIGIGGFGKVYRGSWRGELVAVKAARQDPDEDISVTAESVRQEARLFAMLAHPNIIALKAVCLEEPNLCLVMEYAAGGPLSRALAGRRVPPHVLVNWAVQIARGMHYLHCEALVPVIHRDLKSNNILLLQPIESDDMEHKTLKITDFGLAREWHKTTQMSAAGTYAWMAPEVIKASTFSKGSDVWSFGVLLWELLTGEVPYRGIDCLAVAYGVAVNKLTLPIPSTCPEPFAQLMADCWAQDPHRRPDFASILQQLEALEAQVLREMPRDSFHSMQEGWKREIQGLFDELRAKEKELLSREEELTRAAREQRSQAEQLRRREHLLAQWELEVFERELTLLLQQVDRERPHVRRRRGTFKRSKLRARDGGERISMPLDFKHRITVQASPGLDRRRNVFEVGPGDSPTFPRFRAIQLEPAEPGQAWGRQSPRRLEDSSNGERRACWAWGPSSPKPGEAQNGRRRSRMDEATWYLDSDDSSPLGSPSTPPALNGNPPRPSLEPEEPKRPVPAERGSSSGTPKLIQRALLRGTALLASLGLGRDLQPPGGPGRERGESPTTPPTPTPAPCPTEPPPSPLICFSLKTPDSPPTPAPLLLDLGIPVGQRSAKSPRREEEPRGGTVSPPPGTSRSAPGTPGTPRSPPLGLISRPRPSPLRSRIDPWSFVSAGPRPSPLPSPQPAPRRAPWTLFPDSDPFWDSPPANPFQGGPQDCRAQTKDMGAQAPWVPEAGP", "assay": "Cell-free radiolabeled ATP kinase assay", "format": "biochemical", "conditions": "for activity at MLK3: single concentration, cell-free"}, "MLK1": {"molecular_target": "MLK1 (Homo sapiens, UniProt P80192)", "sequence (P80192 whole entry)": "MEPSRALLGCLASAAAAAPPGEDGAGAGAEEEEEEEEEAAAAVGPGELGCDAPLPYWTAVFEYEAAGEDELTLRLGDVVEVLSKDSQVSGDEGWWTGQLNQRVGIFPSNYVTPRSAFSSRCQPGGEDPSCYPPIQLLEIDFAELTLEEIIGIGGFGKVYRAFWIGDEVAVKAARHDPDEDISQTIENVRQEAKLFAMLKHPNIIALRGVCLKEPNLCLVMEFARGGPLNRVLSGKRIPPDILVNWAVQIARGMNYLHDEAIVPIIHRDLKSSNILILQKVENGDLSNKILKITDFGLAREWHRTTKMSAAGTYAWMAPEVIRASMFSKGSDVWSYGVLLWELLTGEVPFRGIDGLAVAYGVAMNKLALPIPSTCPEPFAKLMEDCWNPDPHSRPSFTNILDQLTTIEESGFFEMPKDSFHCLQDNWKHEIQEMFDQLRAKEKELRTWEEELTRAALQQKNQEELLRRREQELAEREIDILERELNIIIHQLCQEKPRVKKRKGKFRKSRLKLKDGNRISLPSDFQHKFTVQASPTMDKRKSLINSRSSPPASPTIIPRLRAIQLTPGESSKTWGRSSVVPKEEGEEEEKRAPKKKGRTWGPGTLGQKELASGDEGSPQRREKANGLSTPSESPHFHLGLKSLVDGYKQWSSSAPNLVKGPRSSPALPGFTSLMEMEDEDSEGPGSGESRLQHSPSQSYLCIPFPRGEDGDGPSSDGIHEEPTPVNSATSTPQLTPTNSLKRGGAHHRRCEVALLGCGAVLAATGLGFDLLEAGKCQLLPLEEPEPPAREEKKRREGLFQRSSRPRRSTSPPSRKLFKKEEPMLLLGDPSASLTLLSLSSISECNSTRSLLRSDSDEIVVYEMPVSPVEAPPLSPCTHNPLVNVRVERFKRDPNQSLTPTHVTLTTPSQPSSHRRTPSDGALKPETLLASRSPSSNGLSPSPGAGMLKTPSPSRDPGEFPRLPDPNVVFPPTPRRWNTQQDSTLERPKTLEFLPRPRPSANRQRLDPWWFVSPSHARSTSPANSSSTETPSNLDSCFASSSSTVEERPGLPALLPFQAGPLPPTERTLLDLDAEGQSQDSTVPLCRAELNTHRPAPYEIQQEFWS", "assay": "Cell-free radiolabeled ATP kinase assay", "format": "biochemical", "conditions": "single concentration", "summary_of_the_method": "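MLK1 radiometric HotSpot assay: recombinant kinase and substrate at 25°C with ATP plus 33P-ATP at 10 μM final, 120 min, spotted on P81 paper and washed. Single-dose panel run at 0.1 μM; IC50 series for MLK1 spanned 0.002–1 μM in 2-fold steps. Read-out is % remaining activity versus DMSO.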"}, "[2]": {"test_system": "TNFα release in LPS-stimulated mouse N9 microglial cells", "assay": "TNFα ELISA in LPS-stimulated N9 microglia", "format": "cell-based", "conditions": "for EC50: Mus musculus, N9, 24 h, read-out: EC50 for decrease of TNFα secretion", "summary_of_the_method": "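N9 mouse microglia were plated at 8000 cells/well on gelatin in DMEM/10% FBS. At 24 h, cells were treated with LPS (E. coli O111:B4) plus test compound at stated concentrations. 24 h later, medium TNFα was measured by ELISA (A450, 540 nm correction). Viability of remaining cells was checked by AlamarBlue, 4 h at 37°C. n = 2 wells; means ± SEM.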"}, "[3]": {"test_system": "human stem-cell-derived motor neurons carrying the ALS-causing SOD1^A4V mutation", "assay": "Motor neuron CPA survival assay, SOD1^A4V ALS motor neurons"}, "[4]": {"test_system": "motor neurons differentiated from human induced pluripotent stem cells derived from a healthy patient", "assay": "Motor neuron CPA survival assay, healthy-patient iPSC-derived motor neurons", "format": "cell-based", "conditions": "CPA-treated healthy human motor neurons, 72 h"}, "[5]": {"test_system": "kinases assayed in cell-free conditions", "assay": "Kinase selectivity score from published cell-free panels", "format": "biochemical"}, "[6]": {"assay": "In vivo pharmacokinetics, IP injection or oral gavage", "design": "species or system mouse", "conditions": "for Brain AUC / Brain mean Cmax / Kp at 3 h / Cmax: mouse; for Brain AUC / Brain mean Cmax: ± SEM; for Kp at 3 h / Cmax: male, B6SJLF1/J; for Kp at 3 h: brain and plasma; for Cmax: plasma", "summary_of_the_method": "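Dosing solution: DMSO stock diluted to 2 mg/mL in 40% PEG-400 plus 55% of a 20% hydroxypropyl-β-cyclodextrin solution. Given at 10 mg/kg IP or by oral gavage to 8-week-old male wild-type B6SJLF1/J mice, n = 3 per route per time point. At 15 min, 3, 8 or 24 h: trunk blood (EDTA 50 mM final, plasma) and fresh brain taken. Analysed by LC-MS against calibration curves; means ± SEM.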"}, "JNK pathway": {"test_system": "JNK pathway", "assay": "Western blots of JNK pathway in CPA-treated motor neurons", "format": "cell-based, mouse", "conditions": "western blot", "summary_of_the_method": "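Day-6 embryoid bodies from mouse ES cells (HB9::GFP reporter, human SOD1 transgene; RA 1 μM + SAG 0.5 μM) were given CPA 10 μM plus test compound 0.5 μM for 4 h, then lysed in HEPES/Triton/SDS buffer. Immunoblots used phospho-JNK (Thr183/Tyr185), phospho-c-Jun (Ser63), phospho-MKK4 (Ser257), total proteins and cleaved caspase 3 at 1:1000, with GAPDH at 1:3000. Signals normalised to GAPDH, phospho to total, and expressed as % of CPA; n = 2 differentiations; unpaired two-tailed t-tests.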"}, "[7]": {"test_system": "CPA-treated motor neurons", "assay": "CPA-treated motor neurons, PKC/ABL inhibitors", "format": "cell-based", "conditions": "data not shown"}, "HGK [8]": {"test_system": "HGK", "conditions": "1 μM; ref Goodfellow et al., 2013; cited from earlier work"}, "[9]": {"conditions": "ref Goodfellow et al. (2013); cited from earlier work"}, "[10]": {"test_system": "HIV-mediated microgliosis in the brain", "conditions": "mice, ref Marker et al. (2013), cited from earlier work"}, "SOD1^G93A mutant rats": {"test_system": "SOD1^G93A mutant rats", "conditions": "late-stage SOD1^G93A mutant rats; ref Trias et al., 2016; cited from earlier work"}, "[11]": {"test_system": "mouse stem cell-derived motor neurons", "conditions": "CPA-treated; ref Thams et al., 2019; cited from earlier work"}, "[12]": {"conditions": "ref Tang et al., 2012; cited from earlier work"}, "[13]": {"conditions": "CPA-treated SOD1^A4V motor neurons"}, "[14]": {"conditions": "CPA 10 μM + compound 0.5 μM, 4 h"}}, "note": "“And” between values parts separate entries of the source, which are not always exact repeats. Identical values can stand only once.", "data": [{"smiles": "CN1CC2CCC(C1)N2Cc1ccc(-c2cnc3[nH]cc(-c4cccc5[nH]ncc45)c3c2)cc1", "note": "[12e, 4-(5-(4-((3-Methyl-3,8-diazabicyclo[3.2.1]octan-8-yl)methyl)phenyl)-1H-pyrrolo[2,3-b]pyridin-3-yl)-1H-indazole]", "values": [{"measurement": "inhibition of HGK activity", "setting": "HGK [1]; single concentration, cell-free", "result": "strongly inhibited HGK activity"}, {"measurement": "activity at MLK3", "setting": "MLK3", "result": "little activity at MLK3"}, {"measurement": "inhibition of MLK1", "setting": "MLK1", "result": "inability to inhibit MLK3 and MLK1"}, {"measurement": "effect on TNFα release at 0.5 μM", "setting": "[2]; 0.5 μM, LPS-stimulated N9 microglia", "result": "did not inhibit TNFα release"}, {"measurement": "effect on TNFα levels", "setting": "[2]; LPS-stimulated N9 microglia", "result": "did not significantly decrease TNFα levels"}, {"measurement": "neuroprotection in CPA survival assay", "setting": "[3]; [13]", "result": "highly neuroprotective"}]}, {"smiles": "Nc1ncc(C(=O)NC2CN(C(=O)C3CC3)C2)c2ccc(-c3cccc(F)c3)nc12", "note": "[GNE-495]", "values": [{"measurement": "rescue of CPA toxicity / neuroprotection", "setting": "[4]", "result": "neuroprotective"}, {"measurement": "selectivity score (kinases with <20% activity remaining / total kinases assayed)", "setting": "[5]; 1 μM, cell-free, calculated from published data, ref Ndubaku et al., 2015", "result": 0.01}]}, {"smiles": "OCCN1CCN(Cc2ccc(-c3cnc4[nH]cc(-c5cccc(Cl)c5)c4c3)cc2)CC1", "note": "[Prostetin/12k, 2-(4-(4-(3-(3-Chlorophenyl)-1H-pyrrolo[2,3-b]pyridin-5-yl)benzyl)piperazin-1-yl)ethan-1-ol]", "values": [{"measurement": "IC50", "setting": "HGK [1]", "result": 0.3, "unit": "nM"}, {"measurement": "activity at MLK3", "setting": "MLK3", "result": "slightly decreased inhibition of MLK3"}, {"measurement": "Brain AUC", "setting": "[6]; 10 mg/kg IP", "result": "11570 (±1655) μg/L•h"}, {"measurement": "Brain mean Cmax", "setting": "[6]; 10 mg/kg IP", "result": "1162 (±91.99) μg/kg"}, {"measurement": "Brain AUC", "setting": "[6]; 10 mg/kg OG", "result": "8429 (±1458) μg/L•h"}, {"measurement": "Brain mean Cmax", "setting": "[6]; 10 mg/kg OG", "result": "658.9 (±257.7) μg/kg"}, {"measurement": "brain Cmax", "setting": "[6]; IP-injected animals, 10 mg/kg", "result": "1162 ng/g and 2.60 μM"}, {"measurement": "Kp at 3 h", "setting": "[6]; ip, 10 mg/kg", "result": 3}, {"measurement": "Kp at 3 h", "setting": "[6]; oral, 10 mg/kg", "result": 3.3}, {"measurement": "Cmax", "setting": "[6]; ip, 10 mg/kg", "result": 454, "unit": "ng/mL"}, {"measurement": "Cmax", "setting": "[6]; po, 10 mg/kg", "result": 184, "unit": "ng/mL"}, {"measurement": "concentrations that significantly attenuated TNFα release", "setting": "[2]; LPS-stimulated N9 microglia", "result": "≥ 0.5", "unit": "µM"}, {"measurement": "EC50", "setting": "[2]", "result": "~470", "unit": "nM"}, {"measurement": "potency relative to compound 1 (fold less potent)", "setting": "[2]; suppression of TNFα release", "result": "~ 5 x"}, {"measurement": "inhibition of JNK pathway components", "setting": "JNK pathway; Fig. S2", "result": "effectively inhibit the same JNK pathway components as compound 1"}, {"measurement": "concentration at which maximum efficacy (Emax) was observed", "setting": "[3]; [13]", "result": 0.5, "unit": "µM"}, {"measurement": "EC50", "setting": "[3]; Homo sapiens, Neuron, 72 h, read-out: EC50 in motor neuron survival assay", "result": 100, "unit": "nM"}]}, {"smiles": "CS(=O)(=O)O.Cn1cc(C2=C(c3cn(CCCSC(=N)N)c4ccccc34)C(=O)NC2=O)c2ccccc21", "note": "[Ro-318220 mesylate]", "values": [{"measurement": "protection of CPA-treated motor neurons", "setting": "[7]", "result": "mildly protective"}]}, {"smiles": "COc1cc(Nc2c(C#N)cnc3cc(OCCCN4CCN(C)CC4)c(OC)cc23)c(Cl)cc1Cl", "note": "[bosutinib]", "values": [{"measurement": "protection of CPA-treated motor neurons", "setting": "[7]", "result": "mildly protective"}]}, {"smiles": "CN1CCN(Cc2ccc(-c3cnc4[nH]cc(-c5ccc6[nH]ccc6c5)c4c3)cc2)CC1", "note": "[compound 1, 3-(1H-Indol-5-yl)-5-(4-((4-methylpiperazin-1-yl)methyl)phenyl)-1H-pyrrolo[2,3-b]pyridine, reference compound]", "values": [{"measurement": "rescue of CPA toxicity / neuroprotection", "setting": "[4]", "result": "neuroprotective"}, {"measurement": "IC50", "setting": "HGK [1]", "result": 5.93, "unit": "nM"}, {"measurement": "IC50", "setting": "MLK3", "result": 18.6, "unit": "nM"}, {"measurement": "Brain AUC", "setting": "[6]; 10 mg/kg IP", "result": "1568 (±147.1) μg/L•h"}, {"measurement": "Brain mean Cmax", "setting": "[6]; 10 mg/kg IP", "result": "208.8 (±10.21) μg/kg"}, {"measurement": "Brain AUC", "setting": "[6]; 10 mg/kg OG", "result": "567.2 (±110.5) μg/L•h"}, {"measurement": "Brain mean Cmax", "setting": "[6]; 10 mg/kg OG", "result": "83.35 (±21.40) μg/kg"}, {"measurement": "Kp at 3 h", "setting": "[6]; ip, 10 mg/kg", "result": 0.23}, {"measurement": "Kp at 3 h", "setting": "[6]; oral, 10 mg/kg", "result": 0.19}, {"measurement": "Cmax", "setting": "[6]; ip, 10 mg/kg", "result": 972, "unit": "ng/mL"}, {"measurement": "Cmax", "setting": "[6]; po, 10 mg/kg", "result": 476, "unit": "ng/mL"}, {"measurement": "EC50", "setting": "[2]", "result": 200, "unit": "nM"}, {"measurement": "JNK activation (phospho-JNK Thr183/Tyr185) compared to CPA alone", "setting": "JNK pathway; [14]", "result": "significantly decreased JNK activation"}, {"measurement": "phosphorylation of MKK4 at Ser257", "setting": "JNK pathway; [14]", "result": "attenuated the phosphorylation"}, {"measurement": "selectivity score (kinases with <20% activity remaining / total kinases assayed)", "setting": "[5]; similar conditions, based on data from ref Goodfellow et al. (2013)", "result": 0.36}, {"measurement": "inhibition of HGK activity", "setting": "HGK [8]", "result": "> 99", "unit": "%"}, {"measurement": "bioavailability (%F) as measured in the plasma", "setting": "[9]", "result": 41}, {"measurement": "effect on HIV-mediated microgliosis in the brain", "setting": "[10]; IP 10 mg/kg twice a day for 28 days", "result": "attenuate Human Immunodeficiency Virus (HIV)-mediated microgliosis"}, {"measurement": "tolerability over long-term dosing", "setting": "[10]", "result": "well-tolerated"}, {"measurement": "maximum motor neuron survival compared to untreated controls", "setting": "[3]; CPA 33 μM, 72 h, CPA alone ~10%", "result": 102, "unit": "%"}, {"measurement": "concentration at which maximum efficacy (Emax) was observed", "setting": "[3]; [13]", "result": 1, "unit": "µM"}]}, {"smiles": "Cc1ccc(NC(=O)c2ccc(CN3CCN(C)CC3)cc2)cc1Nc1nc(-c2cccnc2)cs1", "note": "[masitinib]", "values": [{"measurement": "effect on microgliosis and disease progression", "setting": "SOD1^G93A mutant rats", "result": "attenuate microgliosis and slow disease progression"}]}, {"smiles": "CCN(CC)CCNC(=O)c1c(C)[nH]c(/C=C2\\C(=O)Nc3ccc(F)cc32)c1C", "note": "[sunitinib]", "values": [{"measurement": "protection of motor neurons from ER stress", "setting": "[11]", "result": "protect motor neurons from ER stress"}, {"measurement": "blood-brain barrier crossing", "setting": "[12]", "result": "does not readily cross the blood-brain barrier"}]}]}
